The source of these data is article PMC5350499 (International Journal for Parasitology: Drugs and Drug …, 2017).

In data set [1] the test system is P. falciparum Dd2 (chloroquine-resistant). Kind of data set: SYBR green I-based parasite viability assay, Dd2 strain. As to conditions: for EC50: Plasmodium falciparum, DD2, 72 h. The class given is cell-based, Plasmodium falciparum. The method in brief: (§1)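 Parasites grown in human A+ erythrocytes in RPMI 1640 (25 mM HEPES pH 7.4, 26 mM NaHCO3, 2% dextrose, hypoxanthine, gentamycin, 0.5% Albumax II), 37 °C, 5% CO2. Compound DMSO dilutions (<0.125% DMSO) at 1% parasitemia, 2% hematocrit; chloroquine baseline. After 72 h: frozen at −80 °C, thawed, lysed with saponin/Triton/EDTA buffer containing 0.01% SYBR Green I, 30 min dark at 37 °C; fluorescence read at 485/530 nm. EC50 from 3 experiments × 3 replicates (±SD).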

Data set [2] deals with P. falciparum 3D7 (chloroquine-sensitive). As to the kind of experiment: SYBR green I-based parasite viability assay, 3D7 strain. The class given is cell-based. As to conditions: Plasmodium falciparum, 3D7, 72 h. The method, boiled down: as §1
Data set [3] relates to HepG2 human hepatocyte cells. Kind of data set: MTS cytotoxicity assay. The conditions noted are these: for EC50: Homo sapiens. The class given is cell-based. The method in brief:
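HepG2 seeded at 2500 cells/well in 384-well plates with compound dilutions, 48 h at 37 °C, 5% CO2. MTS reagent added for a further 3 h; absorbance read at 490 nm. EC50 from 3 independent experiments, each in triplicate (±SD).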

The nature of data set [4]: Aqueous solubility at pH 7.4, UV-visible absorption based method. The class given is physicochemical. The conditions noted are these: aqueous solution at pH 7.4, pH 7.4, aqueous buffer.
A short description of data set [5]: Microsomal stability. The class given is in vitro ADME. As to conditions: mouse, liver microsomes. For orientation: Microsomes from liver hold many membrane-bound enzymes, among them those of drug oxidation.
The test system of data set [6] is β-hematin formation. As to the kind of experiment: β-Hematin formation assay. The class given is biochemical. The conditions noted are these: 100 μM; for %Inhibition of β-hematin formation: average of two separate experiments. The method, boiled down:
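Compound added with water, acetone and Nonidet P-40, then hematin-DMSO suspension; incubated 6 h at 37 °C with shaking. β-Hematin measured by pyridine ferrochrome method: 5% v/v final pyridine (from water/20% acetone/HEPES/50% pyridine solution), 10 min under the same conditions, absorbance at 405 nm. Chloroquine and 8-hydroxyquinoline run as references.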

Data set [7] relates to P. falciparum Dd2. Kind of data set: Stage specificity, Giemsa-stained thin smears of synchronized cultures. The class given is cell-based, Plasmodium falciparum.
Data set [8] concerns P. falciparum Dd2. Kind of data set: Stage specificity, YOYO-1 flow cytometry of synchronized cultures. As to conditions: treated at ring stage (6 hpi), 5× EC50; monitored every 12 h. The class given is cell-based, Plasmodium falciparum. The method, boiled down:
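Aliquots taken every 12 h over 48 h. Samples fixed in 0.04% glutaraldehyde/PBS, permeabilized with 0.25% Triton X-100, RNase-treated and stained with YOYO-1. Flow cytometry at 488 nm excitation with a 530/30 filter; DNA content plotted against cell count.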

The subject of data set [9] is P. falciparum HB3 (chloroquine-sensitive). Kind of data set: Image-based merozoite egress and invasion assay. The class given is cell-based, Plasmodium falciparum. As to conditions: for parasite phenotype in sample micrographs: 1 μM at 42 hpi for 24 h (Fig. 4 legend); for effect on merozoite egress and invasion: exposed at 42 hpi (schizont stage) for 24 h, 10 μM per method. The method in brief:
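Sorbitol-synchronized HB3 at 1.5% hematocrit and 5% parasitemia, exposed at 42 hpi for 24 h alongside GlcNAc, E-64 and artemisinin references. Stained with WGA-Alexa Fluor 488 and Mitotracker Red CMXRos (1 nM each, 37 °C, 20 min), then fixed in 4% paraformaldehyde with DAPI. Five fields per well imaged at 405/488/635 nm (40× objective) with automated detection of parasitized erythrocytes.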

Data set [10] deals with P. falciparum. Kind of data set: Parasitemia after treatment at late schizont/segmenter stage. The class given is cell-based, Plasmodium falciparum. The conditions noted are these: 5× EC50, 24 h; compared to control cultures.
In data set [11] the test system is P. berghei ANKA. As to the kind of experiment: Peters' four-day test, murine malaria model. The conditions noted are these: 100 mg/kg twice daily oral. The class given is in vivo, Plasmodium berghei in balb/c mice.
Data set [12] concerns P. berghei ANKA expressing luciferase. Kind of data set: Elimination of existing infection, luciferase IVIS imaging. The class given is in vivo, Plasmodium berghei in Swiss Webster mice. The conditions noted are these: 100 mg/kg once daily oral, started 72 h post-infection; Swiss Webster mice. The method in brief: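 Swiss Webster mice infected with 10^4 luciferase-expressing P. berghei ANKA on day 0 and grouped at 72 h (n = 5/group). Oral gavage once daily for 5 days: test compound 100 mg/kg, chloroquine 40 mg/kg, or vehicle (2% methylcellulose, 0.5% Tween80). On day 7, D-luciferin 150 mg/kg injected; signal detected and quantified by IVIS.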

Where [13] appears, read: HepG2, 48 h, read-out: HepG2 EC50.

≈ marks a conversion by molar mass, not a printed value. Where two headings read alike, the source gives them in different places.

In the case of `CCN(CC)CCCC(C)Nc1cc(/C=C/c2ccc([N+](=O)[O-])cc2)nc2ccc(OC)cc12` (stereo not shown) [UCF 501, 4-Nitro styrylquinoline (NSQ)], the EC50 (usually the concentration needed to bring the measured effect to its halfway point) in data set [1] (read-out: EC50 Dd2) came out at 67 ± 8 nM; in data set [2] (read-out: EC50 3D7) it was 119 ± 3 nM; in [3] (HepG2, 48 h, read-out: EC50 HepG2), 12920 ± 70 nM; in data set [3] (HepG2, read-out: EC50 in HepG2 cells), 12900 nM. This compound had a selectivity in data set [3] (HepG2 EC50 versus Dd2 EC50) of 192. Also, the concentration in solution in [4] (solubility) came to 290 µg/mL (≈ 626 µM). Further, in data set [5], the share remaining (in general, the share of the starting amount still present when the sample was taken) at 1 h came to 47.8%. Besides, the half-life – broadly, the time in which the quantity being followed falls by half – in [5] (Microsomal stability t1/2, mouse liver microsomes) is 56.2 min. Further, the “inhibition of β-hematin formation, in words” value in data set [6] is “totally inactive”. Besides, in data set [6], the “%Inhibition of β-hematin formation” value is reported as 0 ± 0.07%. In addition, the “ring-infected erythrocytes after exposure at 42 hpi” value in data set [7] (5× EC50, compared to untreated controls) was “scarcely seen”. Further, the blocking merozoite egress entry in data set [7] (5× EC50, treated at 42 hpi) is “inactive”. In addition, in [7] (after treatment, all stages of the intraerythrocytic lifecycle), the “time to phenotypically observable developmental changes” value is at most 12 h. Further, in [8], the “intraerythrocytic maturation by flow cytometry” value is on record as “maturation is blocked”. Also, the “parasite phenotype in sample micrographs” value in data set [9] is “accumulation of extracellular merozoites”. Also, the “effect on merozoite egress and invasion” value in data set [9] is “blocks invasion”. Also, the “culture parasitemia after exposure at 42 hpi” value in data set [10] is listed as “significant reduction”. Further, the “mice cured of malaria infection” value in [11] (4 days, Balb/c mice, no infection up to day 30) was 4/5. In addition, the “parasitemia in the one animal not cured, day 22” value in data set [11] (day 22) is listed as 0.2%. Besides, in [11] (day 27, euthanized), the “parasitemia in the one animal not cured, day 27” value turned out to be 40%. Moreover, the “luciferase expressing parasite burden, delayed treatment” value in [12] is on record as “almost cleared”.
As for `CC(C)C[C@H](NC(=O)[C@H]1O[C@@H]1C(=O)O)C(=O)NCCCCN=C(N)N` (relative stereo) [Compound E-64, L-trans-epoxysuccinyl-leucylamido-(4-guanidino)butane], the “effect on merozoite egress and invasion” value in [9] is reported as “completely blocks egress”.
Consider `COC(=O)c1ccc(/C=C/c2cc(NCCCN3CCOCC3)c3cc(OC)ccc3n2)cc1` [Compound 16], for which the figures for the EC50 in data set [1] (read-out: Dd2 EC50), in data set [2] (read-out: 3D7 EC50) and in [3] (setting [13]) were 471 ± 80 nM, 322 ± 40 nM and 12800 ± 20 nM, respectively.
As for `COc1ccc2nc(/C=C/c3ccc([N+](=O)[O-])cc3)cc(NCCCN(C)C)c2c1` [Compound 12], the EC50 in data set [1] (read-out: Dd2 EC50) was 57 ± 30 nM; in data set [2] (read-out: 3D7 EC50), 197 ± 20 nM; in [3] (setting [13]), 15300 ± 50 nM.
As for `Oc1cccc2cccnc12` [8-Hydroxyquinoline], the “%Inhibition of β-hematin formation” value in data set [6] was 6 ± 0.42%.
Regarding `COc1ccc2nc(/C=C/c3ccc([N+](=O)[O-])cc3)cc(NCCCN3CCOCC3)c2c1` [Compound 17], the EC50 in [1] (read-out: Dd2 EC50) is 123 ± 50 nM; in data set [2] (read-out: 3D7 EC50) it was 193 ± 50 nM; in data set [3] (setting [13]), 15700 ± 70 nM.
In the case of `C[C@@H]1CC[C@H]2[C@@H](C)C(=O)O[C@@H]3O[C@@]4(C)CC[C@@H]1[C@]32OO4` [artemisinin, reference compound], the “intraerythrocytic maturation by flow cytometry” value in data set [8] is recorded as “maturation is blocked”. Also, the “effect on merozoite egress and invasion” value in data set [9] was “no effect on invasion”. Further, the “culture parasitemia after exposure at 42 hpi” value in data set [10] is given as “does not cause similar marked reduction”.
For `COc1ccc2nc(/C=C/c3ccccc3)cc(NCCCN3CCOCC3)c2c1` [Compound 13], the EC50 is 303 ± 40 nM in data set [1] (read-out: Dd2 EC50), 373 ± 30 nM in [2] (read-out: 3D7 EC50) and 18000 ± 40 nM in [3] (setting [13]).
Regarding `CC(=O)N[C@@H]1[C@@H](O)[C@H](O)[C@@H](CO)O[C@H]1O` [N-acetylglucosamine], in [9], the “parasite phenotype in sample micrographs” value is “accumulation of extracellular merozoites”; the “effect on merozoite egress and invasion” value is reported as “blocks invasion”.
Turning to `COC(=O)c1ccc(/C=C/c2cc(NCCCN(C)C)c3cc(OC)ccc3n2)cc1` [Compound 11], the figures for the EC50 in [1] (read-out: Dd2 EC50), in data set [2] (read-out: 3D7 EC50) and in data set [3] (setting [13]) were 138 ± 60 nM, 294 ± 60 nM and 14900 ± 30 nM, respectively.
`COc1ccc2nc(/C=C/c3ccc(C(F)(F)F)cc3)cc(NCCCN(C)C)c2c1` [Compound 10]: the 50% effective concentration (EC50) in data set [1] (read-out: Dd2 EC50) is 726 ± 40 nM; in data set [2] (read-out: 3D7 EC50), 605 ± 40 nM; in [3] (setting [13]), over 20000 nM.
Turning to `COc1ccc2nc(/C=C/c3ccc(F)cc3)cc(NCCCN(C)C)c2c1` [Compound 9], the EC50 in data set [1] (read-out: Dd2 EC50) was 137 ± 50 nM; in data set [2] (read-out: 3D7 EC50) it was 299 ± 40 nM; in [3] (setting [13]) it was 12600 ± 10 nM.
In the same order, the values of `COc1ccc2nc(/C=C/c3ccccc3)cc(NCCCN(C)C)c2c1` [Compound 8] are 323 ± 40 nM, 302 ± 10 nM and 19900 ± 40 nM.
`CCN(CC)CCCC(C)Nc1ccnc2cc(Cl)ccc12` (stereo not shown) [Chloroquine, reference compound]: in data set [1] (Dd2 versus 3D7), the “EC50 fold higher in Dd2 compared to 3D7” value amounted to 15 fold. Further, the EC50 in [1] (read-out: Dd2 EC50) was 172 nM; in data set [2] (read-out: 3D7 EC50), 11 ± 2 nM; in data set [3] (setting [13]), over 20000 nM. Moreover, in data set [6], the “inhibition of β-hematin formation, in words” value was “complete inhibition”. Besides, the “%Inhibition of β-hematin formation” value in data set [6] was found to be 100 ± 1.78%.
Turning to `COc1ccc2nc(/C=C/c3ccc(F)cc3)cc(NCCCN3CCOCC3)c2c1` [Compound 14], the EC50 in [1] (read-out: Dd2 EC50) is 208 ± 40 nM; in [2] (read-out: 3D7 EC50), 310 ± 20 nM; in data set [3] (setting [13]) it was 13600 ± 50 nM.
On to `COc1ccc2nc(/C=C/c3ccc(C(F)(F)F)cc3)cc(NCCCN3CCOCC3)c2c1` [Compound 15], for which the EC50 was 735 ± 60 nM in data set [1] (read-out: Dd2 EC50), 599 ± 30 nM in [2] (read-out: 3D7 EC50) and over 20000 nM in [3] (setting [13]).
